Data published in ChEMBL document CHEMBL1671798, “A competition assay to identify amyloidogenesis inhibitors by monitoring the fluorescence emitted by the covalent attachment of a stilbene derivative to transthyretin” (Bioorg Med Chem, 2011).

What was measured:
[1] = target: Transthyretin (Homo sapiens) (UniProt P02766); test: Displacement of 4-fluorophenyl 3-(4-hydroxy-3,5-dimethylstyryl)benzoate from recombinant TTR assessed as fluorescence at 37 degC after 3 hrs; set-up: concentration or dose not given beside the values
How it was run: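 Recombinant WT-TTR from E. coli at 3.6 µM in 10 mM sodium phosphate, 100 mM KCl, 1 mM EDTA, pH 7.0. Test compound (7.2 µM final, added from DMSO) was preincubated 4 h at 25 °C with slow vortexing. S1 (7.2 µM final) was then added. Fluorescence (ex 328/em 384 nm) was read every 10 min for 8 h at 37 °C. The 3 h value is given as % competition fluorescence.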

[2] = target: Transthyretin (Homo sapiens) (UniProt P02766); test: Inhibition of wild type-TTR expressed in Escherichia coli assessed as amyloid fibril formation at pH 4.4 at 7. 2 uM after 72 hrs by acid-mediated aggregation assay relative to control; set-up: scale not given: the % may be the effect or the level left
[3] = target: Transthyretin (Homo sapiens) (UniProt P02766); test: Displacement of S-phenyl 3-(4-hydroxy-3,5-dimethylstyryl)benzothioate from human TTR assessed as fluorescence at 37 degC after 3 hrs; set-up: concentration or dose not given beside the values
How it was run: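 Commercial human serum with endogenous TTR (about 7.5 µM, as measured). Test compound (15 µM final) and S2 (5 µM final) were both added from DMSO stocks. Conjugate fluorescence was read every 10 min over 8 h on a plate reader. The 3 h value is given as % competition fluorescence.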

| SMILES | Activity [1] | Activity [2] | Activity [3] |
| --- | --- | --- | --- |
| Cc1ccc(Cl)c(Nc2ccccc2C(=O)O)c1Cl | 62% | 3% | 85% |
| O=C(Nc1ccccc1)Nc1cc(Br)c(O)c(Br)c1 | 82% | 9% | 100% |
| COc1c(Cl)cc(C(=O)Nc2cc(Br)c(O)c(Br)c2)cc1Cl | 4% | 9% | 26% |
| O=C(O)Cc1ccccc1Nc1c(Cl)cccc1Cl | 85% | 17% | 99% |
| O=C(O)c1cc(-c2ccc(F)cc2F)ccc1O | 75% | 2% | 86% |
| Cc1cccc(CCc2cc(Br)c(O)c(Br)c2)c1 | -7% | 3% | 2% |
| Oc1c(Br)cc(/C=C/c2ccc(Br)cc2)cc1Br | -6% | 2% | 2% |
| O=C(Nc1cc(Br)c(O)c(Br)c1)c1cccc(Cl)c1 | 13% | 8% | 28% |
| O=C(Nc1ccccc1)c1cc(Br)c(O)c(Br)c1 | 42% | – | 61% |
| O=C(O)c1cccc(C(=O)Nc2cc(Br)c(O)c(Br)c2)c1 | 77% | 11% | 85% |
| Brc1cc(Br)cc(Nc2ccccc2)c1 | 76% | – | 100% |
| CC(C(=O)O)c1ccc(-c2ccccc2)c(F)c1 (stereo unspecified) | 93% | 29% | 96% |
| O=C(O)c1ccccc1Nc1cccc(C(F)(F)F)c1 | 44% | 2% | 97% |
| O=C(O)c1ccc(C(=O)Nc2cc(Br)c(O)c(Br)c2)cc1 | 57% | 11% | 45% |
| Cc1cc(Oc2ccccc2)cc(C)c1O | 76% | – | 81% |
| COc1cc(CCc2cc(Br)c(O)c(Br)c2)cc(OC)c1 | 3% | 1% | 30% |
| Oc1c(Br)cc(CCc2cccc(C(F)(F)F)c2)cc1Br | -6% | 1% | 3% |
| Oc1c(Br)cc(CCc2ccc(OC(F)F)cc2)cc1Br | -3% | 1% | 42% |
| Nc1cccc(C(=O)Nc2cc(Br)c(O)c(Br)c2)c1 | 35% | 25% | 24% |
| O=C(Nc1cc(Br)c(O)c(Br)c1)c1ccccc1O | 2% | 2% | 29% |
| O=C(Nc1cc(Br)c(O)c(Br)c1)c1cccc(F)c1 | 18% | 13% | 54% |
| COc1c(Br)cc(C(=O)Nc2cc(Br)c(O)c(Br)c2)cc1Br | 4% | 10% | 44% |
| Cc1cccc(Nc2ccccc2C(=O)O)c1C | 65% | 7% | 96% |
| O=C(Nc1cc(Br)c(O)c(Br)c1)c1ccc(O)cc1 | 32% | 21% | 16% |
| COc1ccccc1/C=C/c1cc(Br)c(O)c(Br)c1 | -6% | 0% | 0% |
| O=C(Nc1cc(Br)c(O)c(Br)c1)c1cccc(Br)c1 | 13% | 8% | 28% |
| O=C(Nc1cc(Br)c(O)c(Br)c1)c1cc(F)cc(F)c1 | 12% | 10% | 35% |
| O=C(Nc1cc(Br)c(O)c(Br)c1)c1cccc(O)c1 | 26% | 9% | 18% |
